Source: ChEMBL document CHEMBL5712884, “S-Adenosyl-L-methionine-competitive inhibitors of the histone methyltransferase EZH2 induce autophagy and enhance drug sensitivity in cancer cells” (Anticancer Drugs, 2015)
Each block holds one compound with its values, some of them ahead of it. Activity calls are given as the source filed them. The rule behind the calls is not given here.

Experiments:
MDA-MB-231 [1] = assay: […] in human MDA-MB-231 cells assessed as induction of LC3-II accumulation at 2 umol/L for 48 hrs by Western blot analysis; type: functional, cell-based; settings: dose 2.0 µmol/L
MDA-MB-231 [2] = assay: Induction of autophagy in human MDA-MB-231 cells assessed as induction of LC3-II accumulation at 10 umol/L for 48 hrs by Western blot analysis; settings: dose 10.0 µmol/L
MDA-MB-231 [3] = assay: Induction of autophagy in human MDA-MB-231 cells assessed as change in total LAMP2 expression at 20 umol/L measured after 24 hrs by Western blot analysis; type: toxicity, cell-based; settings: mda-mb-231, 24 h, 20 µM, dose 20 µmol/L
MDA-MB-231 [4] = assay: Induction of autophagy in human MDA-MB-231 cells assessed as change in total LAMP2 expression at 20 umol/L measured after 24 hrs in presence of bafilomycin A1 by Western blot analysis; type: toxicity, cell-based; settings: mda-mb-231, 24 h, 20 µM, dose 20 µmol/L
MDA-MB-231 [5] = assay: Induction of autophagy in human MDA-MB-231 cells assessed as reduction in expression of p62 at 20 umol/L incubated for 24 hrs by Western blot analysis; type: functional, cell-based; settings: dose 20.0 µmol/L
[6] = target: Histone-lysine N-methyltransferase EZH2 (Homo sapiens) (UniProt Q15910); assay: Inhibition of EZH2 in human A549 cells assessed as reduction in H3K27-me3 level at 20 umol/L incubated for 72 hrs by Western blot analysis; type: cell-based; settings: dose 20.0 µmol/L
Chain of Histone-lysine N-methyltransferase EZH2 (Homo sapiens) (Q15910 whole entry, looked up): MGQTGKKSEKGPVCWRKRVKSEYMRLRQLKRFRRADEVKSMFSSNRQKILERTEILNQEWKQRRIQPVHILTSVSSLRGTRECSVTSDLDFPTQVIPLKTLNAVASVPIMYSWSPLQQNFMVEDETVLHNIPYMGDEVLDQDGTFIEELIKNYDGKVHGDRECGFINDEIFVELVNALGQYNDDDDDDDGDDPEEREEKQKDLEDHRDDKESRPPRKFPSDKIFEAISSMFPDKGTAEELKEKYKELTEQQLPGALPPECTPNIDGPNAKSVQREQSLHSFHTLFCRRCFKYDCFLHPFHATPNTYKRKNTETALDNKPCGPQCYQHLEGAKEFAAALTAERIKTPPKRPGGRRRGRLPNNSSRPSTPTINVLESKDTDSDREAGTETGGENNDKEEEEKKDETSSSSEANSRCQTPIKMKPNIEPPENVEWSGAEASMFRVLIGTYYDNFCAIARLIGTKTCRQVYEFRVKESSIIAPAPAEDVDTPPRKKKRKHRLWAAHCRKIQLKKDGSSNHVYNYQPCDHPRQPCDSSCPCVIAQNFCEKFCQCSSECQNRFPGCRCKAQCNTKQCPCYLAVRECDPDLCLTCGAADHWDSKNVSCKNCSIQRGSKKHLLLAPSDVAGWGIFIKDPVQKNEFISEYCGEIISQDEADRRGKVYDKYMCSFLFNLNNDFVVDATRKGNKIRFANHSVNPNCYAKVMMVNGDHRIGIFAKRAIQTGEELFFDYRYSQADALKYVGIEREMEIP

HepG2 [7] = assay: Potentiation of sorafenib-induced anticancer activity in human HepG2 cells at 10 umol/L measured after 72 hrs by MTT assay; type: functional, cell-based; settings: dose 10.0 µmol/L
In short: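 HepG2 cells given a range of sorafenib doses, with or without 10 μmol/l compound, for 72 h. Viability by MTT (0.5 mg/ml, 4 h, DMSO, A550). Student's t-test against untreated cells.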

MDA-MB-231 [8] = assay: Cytotoxicity against human MDA-MB-231 cells assessed as cell viability at 5 umol/L after 72 hrs by MTT analysis relative to control; type: functional; settings: MDA-MB-231, 72 h, dose 5 µmol/L, read-out: Activity
In short: (§1)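 Cells in DMEM with 10% FBS at 37°C, 5% CO2, plated in 96-well plates and drug-treated for 72 h. MTT 0.5 mg/ml added for 4 h, formazan dissolved in DMSO, absorbance read at 550 nm. Means and SDs; Student's t-test.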

MDA-MB-231 [9] = assay: Induction of autophagy in human MDA-MB-231 cells assessed as induction of LC3-II accumulation at 10 to 20 umol/L incubated for 24 hrs by Western blot analysis; type: functional, cell-based; settings: dose 10-20 µmol/L
HepG2 [10] = assay: Cytotoxicity against human HepG2 cells assessed as effect on cell viability after 72 hrs by MTT analysis; type: functional, cell-based; in short: as §1
MDA-MB-231 [11] = assay: Induction of apoptosis in human MDA-MB-231 cells assessed as induction of cleavage of caspase-3 at 10 to 20 umol/L incubated for 72 hrs by Western blot analysis; type: functional, cell-based; settings: dose 10-20 µmol/L
[12] = target: Histone-lysine N-methyltransferase EZH2 (Homo sapiens) (UniProt Q15910); assay: Inhibition of EZH2 in human MDA-MB-231 cells assessed as reduction in H3K27-me3 level at 20 umol/L incubated for 72 hrs by Western blot analysis; type: cell-based; settings: dose 20.0 µmol/L
HepG2 [13] = assay: […] in human HepG2 cells assessed as induction of LC3-II accumulation at 10 to 20 umol/L measured after 24 hrs in presence of bafilomycin A1 by Western blot analysis; type: functional, cell-based; settings: dose 10-20 µmol/L
In short: (§2)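 A549 and HepG2 cells drug-treated with or without bafilomycin A1. Lysates made in Tris pH 7.5/NP-40 buffer with protease and phosphatase inhibitors, 25–50 μg run on 7–12% SDS-PAGE, probed for LC3B, ECL detection.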

MDA-MB-231 [14] = assay: Induction of apoptosis in human MDA-MB-231 cells assessed as induction of cleavage of PARP at 10 to 20 umol/L incubated for 72 hrs by Western blot analysis; type: functional, cell-based; settings: dose 10-20 µmol/L
A549 [15] = assay: […] in human A549 cells assessed as induction of LC3-II accumulation at 10 to 20 umol/L measured after 24 hrs by Western blot analysis; type: functional, cell-based; settings: dose 10-20 µmol/L; in short: as §2
HepG2 [16] = assay: Cytotoxicity against human HepG2 cells assessed as effect on cell viability incubated for 72 hrs by MTT analysis; type: functional, cell-based; in short: as §1
MDA-MB-231 [17] = assay: Cytotoxicity against human MDA-MB-231 cells assessed as reduction in cell viability at >5 umol/L after 72 hrs by MTT analysis; type: functional, cell-based; settings: dose > 5.0 µmol/L; in short: as §1
[18] = target: Histone-lysine N-methyltransferase EZH2 (Homo sapiens) (UniProt Q15910); assay: Inhibition of EZH2 in human HepG2 cells assessed as reduction in H3K27-me3 level at 20 umol/L incubated for 72 hrs by Western blot analysis; type: cell-based; settings: dose 20.0 µmol/L
HepG2 [19] = assay: Potentiation of sorafenib-induced anticancer activity in human HepG2 cells assessed as increase in cleaved PARP expression at 10 umol/L measured after 72 hrs by Western blot analysis; type: functional, cell-based; settings: dose 10.0 µmol/L
In short: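 HepG2 cells given 5 μmol/l sorafenib, with or without 10 μmol/l compound, for 72 h. Whole-cell lysates immunoblotted for PARP1, LC3B and β-actin.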

A549 [20] = assay: […] in human A549 cells assessed as induction of LC3-II accumulation at 10 to 20 umol/L measured after 24 hrs in presence of bafilomycin A1 by Western blot analysis; type: functional, cell-based; settings: dose 10-20 µmol/L; in short: as §2
HepG2 [21] = assay: […] in human HepG2 cells assessed as induction of LC3-II accumulation at 10 to 20 umol/L measured after 24 hrs by Western blot analysis; type: functional, cell-based; settings: dose 10-20 µmol/L; in short: as §2

SMILES: O=C(CCCCCCC(=O)Nc1ccccc1)NO
- Activity (MDA-MB-231 [1]): Active

SMILES: COc1ccc2cc3[n+](cc2c1OC)CCc1cc2c(cc1-3)OCO2
- Activity (MDA-MB-231 [2]): Active

- inhibition [6]: Active
- inhibition [12]: Active
- inhibition [18]: Active
SMILES: Nc1nccc2c1ncn2[C@@H]1C=C(CO)[C@@H](O)[C@H]1O
- Activity (MDA-MB-231 [3]): Non-Toxic
- Activity (MDA-MB-231 [4]): Non-Toxic
- Activity (MDA-MB-231 [5]): Active
- Activity (HepG2 [7]): inactive
- viability at 5 µM (MDA-MB-231 [8]): 67%
- Activity (MDA-MB-231 [9]): inactive
- Activity (HepG2 [10]): Active
- Activity (MDA-MB-231 [11]): inactive
- Activity (HepG2 [13]): inactive
- Activity (MDA-MB-231 [14]): Active
- Activity (A549 [15]): inactive
- Activity (HepG2 [16]): Active
- Activity (MDA-MB-231 [17]): inactive
- Activity (HepG2 [19]): inactive
- Activity (A549 [20]): inactive
- Activity (HepG2 [21]): inactive
